The results in this text go back to ChEMBL document CHEMBL1138748, “A prodrug approach toward the development of water soluble fluoroquinolones and structure--activity relationships of quinoline-3-carboxylic acids” (2004).

Holding throughout (type): functional
One test deals with Pseudomonas aeruginosa. Kind of test: Antibacterial activity against Pseudomonas aeruginosa strain 27853. In a few lines: (§1)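 Broth microdilution MIC run to NCCLS standards: serial 2-fold dilutions in cation-adjusted Mueller–Hinton broth, inoculum ~5 × 10^5 CFU/mL, incubated 35 °C for 18–24 h. Trays were read by eye, and the MIC was taken as the lowest concentration giving complete growth inhibition (no visible turbidity).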

For test [1], the system named is Staphylococcus aureus. Kind of test: Antibacterial activity against Staphylococcus aureus strain St au 29213. In short, it runs like this: as §1
The subject of another test is Escherichia coli. Kind of test: Antibacterial activity against Escherichia coli strain 25922. In a few lines:
as §1

Another test deals with Enterococcus faecalis. Kind of test: Antibacterial activity against Enterococcus faecalis strain 29212. In short, it runs like this: as §1
Test [2] relates to Staphylococcus aureus. Kind of test: Antibacterial activity against Staphylococcus aureus strain St au 33591 MRSA. In short, it runs like this:
as §1

Each structure is given as a SMILES string. In brackets after ≈: the same amount, converted by molar mass.

For `COc1c(N2CCN(C)CC2)c(F)cc2c(=O)c(C(=O)O)cn(-c3ccc(O)cc3)c12`, the MIC in the test on Pseudomonas aeruginosa amounted to 3.13 µg/mL (≈ 7.32 µM); in the test on Staphylococcus aureus [1], 0.4 µg/mL (≈ 0.936 µM); against Escherichia coli, 0.1 µg/mL (≈ 0.234 µM); in the test on Enterococcus faecalis it was 3.13 µg/mL (≈ 7.32 µM); against Staphylococcus aureus [2], 0.4 µg/mL (≈ 0.936 µM).

On to `O=C(O)c1cn(-c2ccc(O)cc2)c2nc(N3CCNCC3)c(F)cc2c1=O`, for which the MIC in the test on Pseudomonas aeruginosa amounted to 3.13 µg/mL (≈ 8.14 µM); in the test on Staphylococcus aureus [1], 1.56 µg/mL (≈ 4.06 µM); against Escherichia coli it was 1.56 µg/mL (≈ 4.06 µM); in the test on Enterococcus faecalis, 12.5 µg/mL (≈ 32.5 µM); against Staphylococcus aureus [2], 1.56 µg/mL (≈ 4.06 µM).

As to `C[C@H](N)[C@@H]1CCN(c2nc3c(cc2F)c(=O)c(C(=O)O)cn3-c2ccc(O)cc2)C1`, the minimal inhibitory concentration (MIC) in the test with Pseudomonas aeruginosa was found to be 12.5 µg/mL (≈ 30.3 µM); in the test with Staphylococcus aureus [1], 1.56 µg/mL (≈ 3.78 µM); with Escherichia coli, 1.56 µg/mL (≈ 3.78 µM); in the test on Enterococcus faecalis it was 6.25 µg/mL (≈ 15.2 µM); in the test on Staphylococcus aureus [2], 1.56 µg/mL (≈ 3.78 µM).

As to `COc1c(N2C[C@@H](N)C3(CC3)C2)c(F)cc2c(=O)c(C(=O)O)cn(-c3ccc(O)cc3)c12`, the MIC with Pseudomonas aeruginosa was 3.13 µg/mL (≈ 7.12 µM); against Staphylococcus aureus [1] it was 0.78 µg/mL (≈ 1.77 µM); against Escherichia coli, 0.4 µg/mL (≈ 0.91 µM); in the test with Enterococcus faecalis it was 6.25 µg/mL (≈ 14.2 µM); against Staphylococcus aureus [2], 0.78 µg/mL (≈ 1.77 µM).

On to `O=C(O)c1cn(-c2ccc(O)cc2)c2cc(N3CC4CC3CN4)c(F)cc2c1=O` (stereo not given), for which the MIC came out at 6.25 µg/mL (≈ 15.8 µM) against Pseudomonas aeruginosa; 0.78 µg/mL (≈ 1.97 µM) against Staphylococcus aureus [1]; 1.56 µg/mL (≈ 3.95 µM) in the test with Escherichia coli; 12.5 µg/mL (≈ 31.6 µM) with Enterococcus faecalis; 0.78 µg/mL (≈ 1.97 µM) in the test on Staphylococcus aureus [2].

Take `C[C@H](N)[C@@H]1CCN(c2cc3c(cc2F)c(=O)c(C(=O)O)cn3-c2ccc(O)cc2)C1`: the MIC in the test with Pseudomonas aeruginosa was determined as 25 µg/mL (≈ 60.8 µM); with Staphylococcus aureus [1], 0.4 µg/mL (≈ 0.972 µM); with Escherichia coli, 1.56 µg/mL (≈ 3.79 µM); in the test on Enterococcus faecalis it was 6.25 µg/mL (≈ 15.2 µM); against Staphylococcus aureus [2], 0.4 µg/mL (≈ 0.972 µM).

As to `COc1c(N2C[C@@H](C)N[C@@H](C)C2)c(F)cc2c(=O)c(C(=O)O)cn(-c3ccc(O)cc3)c12`, the MIC with Pseudomonas aeruginosa turned out to be 50 µg/mL (≈ 113 µM); with Staphylococcus aureus [1], 3.13 µg/mL (≈ 7.09 µM); against Escherichia coli, 1.56 µg/mL (≈ 3.53 µM); in the test on Enterococcus faecalis, 50 µg/mL (≈ 113 µM); against Staphylococcus aureus [2], 6.25 µg/mL (≈ 14.2 µM).

With `CN1CCCC2CN(c3cc4c(cc3F)c(=O)c(C(=O)O)cn4-c3ccc(O)cc3)CC21` (stereo not given), the MIC against Pseudomonas aeruginosa came out at 6.25 µg/mL (≈ 14.3 µM); with Staphylococcus aureus [1], 0.2 µg/mL (≈ 0.457 µM); against Escherichia coli, 0.2 µg/mL (≈ 0.457 µM); against Enterococcus faecalis, 3.13 µg/mL (≈ 7.15 µM); in the test with Staphylococcus aureus [2], 0.4 µg/mL (≈ 0.914 µM).

`C[C@@H](N)[C@H]1CCN(c2nc3c(cc2F)c(=O)c(C(=O)O)cn3-c2ccc(O)cc2)C1`: the MIC against Pseudomonas aeruginosa came to 12.5 µg/mL (≈ 30.3 µM); in the test on Staphylococcus aureus [1] it was 1.56 µg/mL (≈ 3.78 µM); with Escherichia coli, 6.25 µg/mL (≈ 15.2 µM); against Enterococcus faecalis it was 12.5 µg/mL (≈ 30.3 µM); with Staphylococcus aureus [2] it was 1.56 µg/mL (≈ 3.78 µM).

As for `C[C@@H](N)[C@H]1CCN(c2cc3c(cc2F)c(=O)c(C(=O)O)cn3-c2ccc(O)cc2)C1`, the MIC against Pseudomonas aeruginosa amounted to 50 µg/mL (≈ 122 µM); in the test on Staphylococcus aureus [1], 1.56 µg/mL (≈ 3.79 µM); with Escherichia coli, 3.13 µg/mL (≈ 7.61 µM); against Enterococcus faecalis, 25 µg/mL (≈ 60.8 µM); against Staphylococcus aureus [2], 1.56 µg/mL (≈ 3.79 µM).

Turning to `COc1c(N2CCC(N)C2)c(F)cc2c(=O)c(C(=O)O)cn(-c3ccc(O)cc3)c12` (stereo not given), the MIC in the test with Pseudomonas aeruginosa stood at 6.25 µg/mL (≈ 15.1 µM); against Staphylococcus aureus [1], 1.56 µg/mL (≈ 3.77 µM); against Escherichia coli it was 1.56 µg/mL (≈ 3.77 µM); in the test on Enterococcus faecalis, 25 µg/mL (≈ 60.5 µM); in the test with Staphylococcus aureus [2] it was 1.56 µg/mL (≈ 3.77 µM).

As to `NC1CCN(c2nc3c(cc2F)c(=O)c(C(=O)O)cn3-c2ccc(O)cc2)C1` (stereo not given), the MIC is 1.56 µg/mL (≈ 4.06 µM) in the test with Pseudomonas aeruginosa; 0.78 µg/mL (≈ 2.03 µM) in the test on Staphylococcus aureus [1]; 1.56 µg/mL (≈ 4.06 µM) against Escherichia coli; greater than 50 µg/mL in the test on Enterococcus faecalis; 0.78 µg/mL (≈ 2.03 µM) against Staphylococcus aureus [2].

Consider `C[C@@H]1CN(c2cc3c(cc2F)c(=O)c(C(=O)O)cn3-c2ccc(O)cc2)C[C@H]1N`, for which the MIC in the test on Pseudomonas aeruginosa worked out at 1.56 µg/mL (≈ 3.93 µM); in the test with Staphylococcus aureus [1], 0.2 µg/mL (≈ 0.503 µM); in the test with Escherichia coli, 0.2 µg/mL (≈ 0.503 µM); with Enterococcus faecalis, 1.56 µg/mL (≈ 3.93 µM); in the test with Staphylococcus aureus [2], 0.2 µg/mL (≈ 0.503 µM).

Consider `C[C@H]1CN(c2cc3c(cc2F)c(=O)c(C(=O)O)cn3-c2ccc(O)cc2)C[C@H]1N`, for which the MIC in the test with Pseudomonas aeruginosa turned out to be 1.56 µg/mL (≈ 3.93 µM); against Staphylococcus aureus [1], 0.2 µg/mL (≈ 0.503 µM); with Escherichia coli, 0.2 µg/mL (≈ 0.503 µM); in the test on Enterococcus faecalis, 1.56 µg/mL (≈ 3.93 µM); against Staphylococcus aureus [2], 0.2 µg/mL (≈ 0.503 µM).

Take `CN1CCC2CN(c3nc4c(cc3F)c(=O)c(C(=O)O)cn4-c3ccc(O)cc3)CC21` (stereo not given): the minimum inhibitory concentration (MIC) amounted to 6.25 µg/mL (≈ 14.7 µM) against Pseudomonas aeruginosa; 0.2 µg/mL (≈ 0.471 µM) with Staphylococcus aureus [1]; 0.1 µg/mL (≈ 0.236 µM) against Escherichia coli; 1.56 µg/mL (≈ 3.68 µM) against Enterococcus faecalis; 0.2 µg/mL (≈ 0.471 µM) in the test on Staphylococcus aureus [2].

For the molecule `O=C(O)c1cn(-c2ccc(O)cc2)c2nc(N3CC4CCCNC4C3)c(F)cc2c1=O` (stereo not given), the MIC came out at 1.56 µg/mL (≈ 3.68 µM) with Pseudomonas aeruginosa; 0.4 µg/mL (≈ 0.942 µM) in the test on Staphylococcus aureus [1]; 1.56 µg/mL (≈ 3.68 µM) with Escherichia coli; 3.13 µg/mL (≈ 7.37 µM) against Enterococcus faecalis; 0.4 µg/mL (≈ 0.942 µM) against Staphylococcus aureus [2].

Consider `CC1CNCCN1c1nc2c(cc1F)c(=O)c(C(=O)O)cn2-c1ccc(O)cc1` (stereo not given), for which the MIC against Pseudomonas aeruginosa came out at 6.25 µg/mL (≈ 15.7 µM); against Staphylococcus aureus [1], 0.78 µg/mL (≈ 1.96 µM); in the test with Escherichia coli it was 0.78 µg/mL (≈ 1.96 µM); with Enterococcus faecalis, 6.25 µg/mL (≈ 15.7 µM); in the test with Staphylococcus aureus [2], 0.78 µg/mL (≈ 1.96 µM).

On to `COc1c(N2C[C@@H]3[C@@H](N)[C@@H]3C2)c(F)cc2c(=O)c(C(=O)O)cn(-c3ccc(O)cc3)c12`, for which the MIC in the test with Pseudomonas aeruginosa amounted to 1.56 µg/mL (≈ 3.67 µM); against Staphylococcus aureus [1], 0.1 µg/mL (≈ 0.235 µM); against Escherichia coli, 0.1 µg/mL (≈ 0.235 µM); against Enterococcus faecalis it was 1.56 µg/mL (≈ 3.67 µM); against Staphylococcus aureus [2] it was 0.1 µg/mL (≈ 0.235 µM).
